Screening data (PubChem)
Most compounds without a hit are left out; they make up all but 1.6% or so of the library.
SR-BI DiI inh = blocks mouse SR-BI lipid uptake from DiI-HDL. Q61009. ldlA[mSR-BI] CHO cells, DiI-HDL uptake fluorescence, 3 h. inhibition, % at 12.5 µM. 320,000 tested, 0.96% active. AID 488896;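 active means mean replicate inhibition of at least 70% and a set share of replicates each scoring 70 or more; inconclusive means meets just one of the two criteria; inactive means fails both criteria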;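 further: 0% = median of neutral control wells and 100% = median of positive control wells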
PvdQ inh = blocks Pseudomonas aeruginosa PvdQ acylase activity; purified PvdQ acylase, fluorescence plate reader; inhibition, % at 10 µM; 340,000 tested, 0.063% active; in the data active means inhibition above about 30%, passing the limit was not always enough; inconclusive means no clear call, values can overlap the other calls;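 further: 0% = vehicle neutral wells and 100% = reference inhibitor wells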
S100A4 inh HTS = inhibitors of human S100A4 binding to myosin IIA peptide | P26447 | S100A4/TAMRA-MyoIIA peptide fluorescence polarization | inhibition, % at 10.7 µM | 360,000 tested, 0.14% active | AID 652163;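 active means mean inhibition of at least 70% across replicates, with every replicate also reaching that level; inconclusive means mean inhibition reaches 70% but some replicates fall short; inactive means mean inhibition below 70%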
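assay system = human S100A4 monomer with TAMRA-labelled myosin IIA peptide | also added = labelled myosin peptide probe, 5 nM | incubation = 5 min between mix addition and reading | control set = DMSO and TFP controls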
RAD54 branch = RAD54 (human) branch migration inhibition; Q92698; RAD54 Holliday junction branch migration, FAM/BHQ fluorescence; inhibition, % at 10.4 µM; 360,000 tested, 0.14% active; AID 602329;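 active means mean normalized replicate activity at least 40 and at least half of replicates scoring 40 or more; inconclusive means only one of the two criteria met; inactive means mean below 40 and under half of replicates reaching 40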;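 further: 0% = median of neutral control wells and 100% = median of positive control wells; inhibitors cause a drop in the FAM fluorescence signal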
Target sequence (Q92698 whole entry, looked up): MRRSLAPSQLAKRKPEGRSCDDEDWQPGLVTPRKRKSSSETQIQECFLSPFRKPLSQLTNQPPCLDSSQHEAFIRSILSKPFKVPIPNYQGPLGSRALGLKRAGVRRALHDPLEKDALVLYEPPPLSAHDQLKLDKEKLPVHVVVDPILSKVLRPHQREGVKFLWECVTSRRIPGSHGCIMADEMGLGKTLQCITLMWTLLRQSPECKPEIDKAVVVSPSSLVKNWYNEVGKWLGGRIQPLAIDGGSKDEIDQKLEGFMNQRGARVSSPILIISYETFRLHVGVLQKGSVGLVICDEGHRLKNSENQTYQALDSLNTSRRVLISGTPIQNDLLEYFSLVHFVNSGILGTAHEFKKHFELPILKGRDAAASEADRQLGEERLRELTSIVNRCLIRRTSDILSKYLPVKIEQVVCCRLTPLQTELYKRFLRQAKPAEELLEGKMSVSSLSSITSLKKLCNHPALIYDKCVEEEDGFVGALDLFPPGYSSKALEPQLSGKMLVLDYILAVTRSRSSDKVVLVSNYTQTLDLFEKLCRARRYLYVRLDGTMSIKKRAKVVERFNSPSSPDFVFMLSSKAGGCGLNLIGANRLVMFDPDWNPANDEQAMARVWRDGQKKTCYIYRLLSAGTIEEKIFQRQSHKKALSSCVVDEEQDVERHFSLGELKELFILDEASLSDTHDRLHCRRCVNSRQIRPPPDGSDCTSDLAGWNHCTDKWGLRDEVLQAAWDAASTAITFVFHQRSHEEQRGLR
dFosB activator = enhances mouse delta FosB homodimer DNA binding. 340,000 tested, 0.99% active. activation, % at 25 µM. purified delta FosB, TAMRA-CDK5 oligo fluorescence polarization; percent of positive-control signal above neutral wells;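 active means mean activation above about 17%, with every replicate also reaching it, limit read from the data, passing the limit was not always enough; inconclusive means only one of the two conditions met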
SR-BI uptake up = activators of SR-BI mediated HDL lipid uptake. CHO ldlA[mSR-BI] cells, DiI-HDL uptake fluorescence, 3 h; 100 = double the neutral-control signal. activation, % at 12.5 µM. 320,000 tested, 0.096% active. AID 504775;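 active means mean replicate activation of at least 60% and every replicate at or above 60%; inconclusive means mean or all-replicate condition met, but not both; inactive means mean below 60% and not all replicates reaching 60%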;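 further: 0% = median plate neutral-control signal and 100% = twice that signal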
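Material: SR-BI-overexpressing, LDLR-lacking CHO cells; schedule: compound exposure 3 h, 37 °C; reagent: DiI-labelled HDL at 10 µg/mL final; technique: bottom-read fluorescence, 550/595 nm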
An asterisk follows results filed as active; u = inconclusive; x = no result shown; + = active, no number.

SMILES	SR-BI DiI inh	PvdQ inh	S100A4 inh HTS	RAD54 branch	dFosB activator	SR-BI uptake up
CS(=O)(=O)N1CCN(c2ccccc2NC(=O)c2cc3ccccc3o2)CC1	75*	-1	-9	2	-1	-75
O=C1O[C@H](c2ccccc2)[C@H](c2ccccc2)N2[C@H]1[C@@H](C(=O)Nc1nc3ccccc3s1)[C@]1(C(=O)Nc3ccc(C#CCCO)cc31)[C@H]2c1ccc(OCCO)cc1	x	x	3	1	x	x
N#Cc1ccc(-c2ccc3c(c2)[C@@H]2[C@@H](CCN2C(=O)c2ccc4c(c2)OCO4)[C@H](CO)N3)cc1	x	x	8	5	x	x
C[C@H]1CCCCO[C@@H](CN(C)Cc2ccc(C(F)(F)F)cc2)[C@@H](C)CN([C@@H](C)CO)C(=O)c2cc(NS(=O)(=O)c3cn(C)cn3)ccc2O1	x	x	-7	8	x	x
C[C@@H]1CN([C@@H](C)CO)C(=O)c2cc(NC(=O)C3CC3)ccc2O[C@@H]1CN(C)C(=O)Nc1cccc2ccccc12	x	x	0	-9	x	x
CCN1CCN(c2ccc(S(=O)(=O)N3CCCCC3)cc2NC(=O)/C=C/c2ccc(F)cc2)CC1	-53	-4	1	-8	-15	53
Cc1cc(C)c(C)c(S(=O)(=O)N2CCC(C(=O)NNC(=O)c3ccccc3O)CC2)c1C	119*	3	3	1	-11	-119
COc1ccc(C#Cc2ccc([C@@H]3[C@@H](CO)N4CCCCN(C(=O)Nc5ccc(F)cc5)C[C@@H]34)cc2)cc1	x	x	102*	-11	x	x
C#CCOCCOCCOCCNc1nc(N2CCN(C(=O)CCCCCCCCCCNC(=O)[C@H](CCCCN)n3cc(CCO)nn3)CC2)nc(N2CCN(C(=O)CCCCCCCCCCNC(=O)[C@H](CCCCN)n3cc(CCO)nn3)CC2)n1	-43	-14	x	50*	-192	43
C[C@H](CO)N1C[C@H](C)[C@H](CN(C)CC2CC2)OCc2ccccc2-c2c(n(C)c3ccccc23)C1=O	x	x	90*	2	x	x
COc1ccc(-c2csc(NC(=O)c3cccc(N4C(=O)CCC4=O)c3)n2)cc1OC	72*	-6	0	10	-7	-72
CO[C@@H]1CN(C)C(=O)c2ccc(NC(=O)c3ccc(F)cc3)cc2OC[C@H](C)N(C(=O)CC2CC2)C[C@H]1C	x	x	117*	-6	x	x
Cc1ccccc1C(=O)Nc1cccc(C(=O)N/N=C/c2cc(Cl)cc([N+](=O)[O-])c2O)c1	102*	-1	-28	x	-4	-102
COc1cccc(-c2ccc3c(c2)[C@H]2[C@H](CCN2C(=O)c2ccc4c(c2)OCO4)[C@H](CO)N3C)c1	x	x	98*	-1	x	x
CCCC#Cc1cnc2c(c1)C(=O)N([C@@H](C)CO)C[C@@H](C)[C@H](CN(C)C(=O)NC1CCCC1)O2	x	x	20	-3	x	x
COc1c(CC=C(C)C)cc(C2CC(=O)c3c(O)cc(O)cc3O2)cc1CC=C(C)C (centres undefined)	42	-11	-3	-8	-10	-42
Cc1cc2c(cc1C)C(c1ccccc1F)CC(=O)N2 (centres undefined)	-16	-1	-5	4	4	16
COc1ccc(-c2sc3cc4c(cc3c2C#CC2(N)CCCCC2)OCO4)cc1	43	-9	-4	1	67*	-43
Cc1ccccc1C(=O)Nc1cccc(NC(=O)c2ccc(F)cc2)c1	79*	8	-1	-12	1	-79
Cc1oc(-c2ccccc2F)nc1CS(=O)CC(=O)NC1CCCC1 (centres undefined)	85*	-7	-4	x	0	-85
CCOC(=O)c1c2c(n(Cc3ccccc3)c1C)C(=O)C(=O)c1ccccc1-2	33	-19	2	x	-1	-33
COc1cc2ccccc2cc1C(=O)NNC(=O)c1ccccc1O	129*	-5	0	-12	-10	-129
CCOc1ccc(-n2cc(C(=O)NCCOC)c3cc(OC)c(OC)cc3c2=O)cc1	9	1	1	8	-9	-9
O=C(N[C@@H]1CC[C@H](CCn2cc(C3(O)CCCC3)nn2)O[C@@H]1CO)c1ccccc1F	x	x	9	2	x	x
COc1ccc(S(=O)(=O)Nc2ccc3c(c2)C(=O)N([C@H](C)CO)C[C@@H](C)[C@@H](CN(C)S(=O)(=O)c2ccc(F)cc2)OCCCC[C@H](C)O3)cc1	x	x	-6	2	x	x
SMILES	SR-BI DiI inh	PvdQ inh	S100A4 inh HTS	RAD54 branch	dFosB activator	SR-BI uptake up
COc1cccc(-c2cnc3c(c2)C(=O)N([C@@H](C)CO)C[C@@H](C)[C@@H](CN(C)C(=O)CN(C)C)O3)c1	x	x	-3	18	x	x
CCOC(=O)c1cc(NC(=O)N(CC)C2CCCCC2)c(C)nc1C	77*	-9	-1	x	0	-77
O=C(N/N=C/c1ccccn1)c1cccc([N+](=O)[O-])c1	-8	10	-6	x	9	8
CC(OC(=O)c1ccc(Cl)nc1)C(=O)NC1CCCC1 (centres undefined)	-412	-10	-1	-3	-2	412*
Cc1noc(C)c1S(=O)(=O)N(C)C[C@H]1Oc2c(NC(=O)c3cnccn3)cccc2C(=O)N([C@@H](C)CO)C[C@H]1C	x	x	4	0	x	x
C[C@H]1CN([C@@H](C)CO)C(=O)c2cc(NS(=O)(=O)c3ccc(Cl)cc3)ccc2O[C@@H]1CN(C)C(=O)Nc1ccc2c(c1)OCO2	x	x	-4	-11	x	x
C[C@@H]1CCCCO[C@@H](CN(C)Cc2ccncc2)[C@H](C)CN([C@@H](C)CO)C(=O)c2cc(NC(=O)Nc3ccc(F)cc3)ccc2O1	x	x	x	1	x	x
CC(C)NC(=O)Nc1cccc2c1O[C@H](CN(C)C)[C@H](C)CN([C@@H](C)CO)C2=O	x	x	5	3	x	x
COc1ccc(CCn2c(C)cc(C(=O)CSc3nnc(N)s3)c2C)cc1	27	-1	x	4	-9	-27
O=C(c1ccc(F)cc1)N1CCN(c2ccccn2)CC1	13	-13	1	0	8	-13
CCN(CC)c1ccc(NC(=O)/C=C/c2cc(Br)ccc2OC)cc1	80*	4	x	x	-17	-80
C[C@H]1CN([C@@H](C)CO)C(=O)c2cc(C#CC3CCCCC3)cnc2O[C@H]1CN(C)Cc1cncnc1	x	x	98*	6	x	x
O=C(NC1CCCCC1)[C@H]1[C@H](CO)[C@H]2Cn3c(cccc3=O)[C@H]2N1C(=O)CC1CC1	x	x	102*	-7	x	x
COc1cc2sc3cc(NCc4ccc5c(c4)OCO5)ccc3c(=O)c2cc1OC	73*	-7	-5	-1	-5	-73
O=C(C[C@H]1C=C[C@@H](NC(=O)c2ccc(F)cc2)[C@@H](CO)O1)NCc1ccncn1	x	x	7	-15	x	x
COc1ccc(N2CCN(C(=O)CNC(=O)c3cn(-c4ccccc4OC)c(=O)c4ccccc34)CC2)cc1	74*	-6	-13	x	-3	-74
CCOC(=O)C1CCN(C(=O)Nc2ccc(Cl)cc2Cl)CC1	80*	-7	-5	7	1	-80
CON(C)C(=O)/C=C/CCCCNC(=O)OC(C)(C)C	-63	0	-2	-2	3	63*
Cc1ccc(C2=NS(=O)(=O)N(C)C(C(=O)Nc3cc(C)n(CC(=O)N4CCC(C)CC4)n3)=C2)cc1	86*	-15	0	0	8	-86
C[C@H]1CN([C@@H](C)CO)C(=O)Cc2cc(NC(=O)Nc3ccc(C(F)(F)F)cc3)ccc2O[C@H]1CN(C)S(=O)(=O)c1ccc(Cl)cc1	x	x	2	x	x	x
NC(=O)c1c(NC(=O)COC(=O)c2ccc(S(=O)(=O)Nc3ccccc3)cc2)sc2c1CCCC2	95*	22	-6	x	12	-95
